Assay results published in ChEMBL document CHEMBL1147489, “Pi-delocalized beta-carbolinium cations as potential antimalarials” (Bioorg Med Chem Lett, 2004).

Key:
[1] = tested on: FM3A; test: In vitro cytotoxic activity tested in mouse mammary tumor FM3A cells; assay type: functional, cell-based
Outline: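 Growth-inhibition assay in mouse mammary tumour FM3A cells, used as a model of the host. The value reported is the EC50 for cell growth.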

[2] = tested on: Plasmodium falciparum; test: In vitro antimalarial activity against Plasmodium falciparum FCR3; assay type: functional, organism-based
Outline: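 Drug-sensitive P. falciparum FCR-3 strain tested in vitro; antimalarial potency given as EC50 (M).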

[3] = tested on: FM3A; test: Relative activity against FM3A cells and Plasmodium falciparum FCR3; assay type: functional
Outline: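 Selective toxicity calculated as EC50 in FM3A cells divided by EC50 against P. falciparum FCR-3.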

[4] = tested on: FM3A; test: In vitro growth inhibitory activity tested in mouse mammary tumor FM3A cells at 3.0E-5 M concentration

Row | SMILES | EC50 [1] [µM] | EC50 [2] [µM] | Selective toxicity [3] | Percent growth [4] [%]
1 | C=Cc1c2[nH]c3ccccc3c2c(OC)c[n+]1C.Cc1ccc(S(=O)(=O)[O-])cc1 | 8.4 | 1.1 | 7.6 | –
2 | Cc1c2nc3ccccc3c-2ccn1C | 29 | 4.8 | 6 | –
3 | C[n+]1ccc2c([nH]c3ccccc32)c1-c1ccccc1.Cc1ccc(S(=O)(=O)[O-])cc1 | – | 13 | >1.8 | –
4 | COc1ccc2c3cc[n+](CCO)c(C)c3n(C)c2c1.[Br-] | – | 1.1 | >65 | –
5 | C=C[C@H]1CN2CC[C@H]1C[C@H]2[C@H](O)c1ccnc2ccc(OC)cc12 [QUININE] | – | – | 910 | –
6 | COc1c[n+](C)c(C)c2[nH]c3ccccc3c12.[I-] | 30 | 0.37 | 81 | –
7 | CCc1c2[nH]c3ccccc3c2c(OC)c[n+]1C.[I-] | – | 0.95 | >32 | 63
8 | COc1ccc2c(c1)[nH]c1c(C)nccc12 [HARMINE] | 18 | 22 | 0.82 | –
9 | COc1ccc2c3cc[n+](C)c(C)c3n(C)c2c1.Cc1ccc(S(=O)(=O)[O-])cc1 | 22 | 0.46 | 48 | –
10 | COc1ccc2c3ccnc(C)c3n(C)c2c1 | 32 | 31 | 1 | –
11 | Cc1c2[nH]c3ccccc3c2cc[n+]1C.Cc1ccc(S(=O)(=O)[O-])cc1 | 35 | 2 | 18 | –
12 | CC1=NCCc2c1[nH]c1ccccc21 | 45 | 18 | 2.1 | –
13 | CC1=[N+](C)CCc2c1[nH]c1ccccc21.Cc1ccc(S(=O)(=O)[O-])cc1 | – | 16 | >24 | –
14 | C=Cc1c2[nH]c3ccccc3c2c(OC)c[n+]1CC.Cc1ccc(S(=O)(=O)[O-])cc1 | 10 | 0.13 | 77 | –
15 | COc1cnc(C)c2[nH]c3ccccc3c12 | 18 | 22 | 0.82 | –
16 | C=Cc1ncc(OC)c2c1[nH]c1ccccc12 | 3.8 | 5 | 0.76 | –
17 | CCOC(=O)c1c2[nH]c3ccccc3c2c(OC)c[n+]1C.Cc1ccc(S(=O)(=O)[O-])cc1 | 22 | 19 | 1.2 | –
18 | COc1ccc2c(c1)[nH]c1c(C)[n+](C)ccc12.Cc1ccc(S(=O)(=O)[O-])cc1 | 19 | 1.1 | 17 | –
